Data taken from ChEMBL document CHEMBL5712911, “A homogeneous bioluminescent immunoassay to probe cellular signaling pathway regulation” (Commun Biol, 2020).
Calls of active or inactive are those of the source. The rule behind the calls is not given here.

Tests used:
[1] = biological target: T1, Retinoblastoma-associated protein (Homo sapiens) (UniProt P06400); test: Inhibition of RB protein in human MCF7 cells assessed as reduction in 17beta-estradiol-induced Rb phosphorylation at Ser780 residue by NanoBiT cell-based immunoassay
T1 sequence (whole entry): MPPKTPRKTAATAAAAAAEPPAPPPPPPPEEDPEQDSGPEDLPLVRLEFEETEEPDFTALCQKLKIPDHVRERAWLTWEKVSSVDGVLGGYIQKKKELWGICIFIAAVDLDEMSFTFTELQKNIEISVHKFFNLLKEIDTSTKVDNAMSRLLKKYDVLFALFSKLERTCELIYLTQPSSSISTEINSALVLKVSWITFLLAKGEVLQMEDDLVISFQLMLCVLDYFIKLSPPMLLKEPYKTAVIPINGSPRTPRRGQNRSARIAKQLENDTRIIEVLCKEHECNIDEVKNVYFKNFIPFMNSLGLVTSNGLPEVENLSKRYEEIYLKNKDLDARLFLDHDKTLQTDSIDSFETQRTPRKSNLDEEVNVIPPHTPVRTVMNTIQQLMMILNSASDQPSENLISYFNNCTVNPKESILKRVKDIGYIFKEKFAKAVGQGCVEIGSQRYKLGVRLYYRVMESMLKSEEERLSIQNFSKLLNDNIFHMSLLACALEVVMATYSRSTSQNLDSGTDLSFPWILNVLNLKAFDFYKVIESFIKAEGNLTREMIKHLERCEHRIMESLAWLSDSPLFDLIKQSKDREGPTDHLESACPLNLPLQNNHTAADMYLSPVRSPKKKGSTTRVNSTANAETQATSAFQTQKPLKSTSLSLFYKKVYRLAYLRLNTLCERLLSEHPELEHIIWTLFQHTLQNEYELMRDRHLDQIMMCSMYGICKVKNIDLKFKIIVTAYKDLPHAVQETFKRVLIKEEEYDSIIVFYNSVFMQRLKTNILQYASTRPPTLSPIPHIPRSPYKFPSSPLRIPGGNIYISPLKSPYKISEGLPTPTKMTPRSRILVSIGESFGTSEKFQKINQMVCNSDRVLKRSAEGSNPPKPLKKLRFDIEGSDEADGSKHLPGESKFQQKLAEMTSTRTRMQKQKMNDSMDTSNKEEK

[2] = biological target: T1, Retinoblastoma-associated protein (Homo sapiens); test: Inhibition of RB protein in human MCF7 cells assessed as reduction in EGF-induced Rb phosphorylation at Ser807/811 residue by NanoBiT cell-based immunoassay
[3] = biological target: T1, Retinoblastoma-associated protein (Homo sapiens); test: Inhibition of RB protein in human MCF7 cells assessed as reduction in EGF-induced Rb phosphorylation at Ser780 residue by NanoBiT cell-based immunoassay
[4] = biological target: T1, Retinoblastoma-associated protein (Homo sapiens); test: Inhibition of RB protein in human MCF7 cells assessed as reduction in 17beta-estradiol-induced Rb phosphorylation at Ser807/811 residue by NanoBiT cell-based immunoassay
[5] = system: MCF7; test: Inhibition of IKK in human MCF7 cells assessed as reduction in TNFalpha-induced p65 phosphorylation at serine 536 residue at 10 uM preincubated for 1 hr followed by TNFalpha-stimulation and measured after 10 mins by NanoBiT cell-based immunoassay; conditions: time 70.0 min
[6] = system: MCF7; test: Inhibition of IKK in human MCF7 cells assessed as reduction in TNFalpha-induced total IkappaBalpha expression at 10 uM preincubated for 1 hr followed by TNFalpha-stimulation and measured after 10 mins by NanoBiT cell-based immunoassay; conditions: time 70.0 min
[7] = system: Ramos; test: Inhibition of IKK in human Ramos cells assessed as reduction in TNFalpha-induced IkappaBalpha phosphorylation at serine 32 residue preincubated for 1 hr followed by TNFalpha-stimulation and measured after 10 mins by NanoBiT cell-based immunoassay; conditions: time 70.0 min
[8] = system: Ramos; test: Inhibition of IKK in human Ramos cells assessed as reduction in IL-1beta-induced IkappaBalpha phosphorylation at serine 32 residue preincubated for 1 hr followed by IL-1beta-stimulation and measured after 10 mins by NanoBiT cell-based immunoassay; conditions: time 70.0 min
[9] = system: MCF7; test: Inhibition of IKK in human MCF7 cells assessed as reduction in IL-1beta-induced p65 phosphorylation at serine 536 residue preincubated for 1 hr followed by IL-1beta-stimulation and measured after 10 mins by NanoBiT cell-based immunoassay; conditions: time 70.0 min
[10] = system: Primary mammary epithelial cell; test: Inhibition of IKK in human primary mammary epithelial cells assessed as reduction in IL-1beta-induced IkappaBalpha phosphorylation at serine 32 residue preincubated for 1 hr followed by IL-1beta-stimulation and measured after 10 mins by NanoBiT cell-based immunoassay; conditions: time 70.0 min
[11] = system: HeLa; test: Inhibition of IKK in human HeLa cells assessed as reduction in TNFalpha-induced IkappaBalpha phosphorylation at serine 32 residue preincubated for 1 hr followed by TNFalpha-stimulation and measured after 10 mins by NanoBiT cell-based immunoassay; conditions: time 70.0 min
[12] = system: MCF7; test: Inhibition of IKK in human MCF7 cells assessed as reduction in TNFalpha-induced IkappaBalpha degradation preincubated for 1 hr followed by TNFalpha-stimulation and measured after 30 mins by NanoBiT cell-based immunoassay; conditions: time 1.5 hrs
Outline: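 MCF-7 cells (50,000/well, seeded overnight) were preincubated 1 h with graded inhibitor concentrations, then stimulated with TNFα (50 ng per ml, 30 min). Digitonin lysis was followed by NanoBiT total IκBα immunoassay: a rabbit/mouse primary pair plus SmBiT/LgBiT-labelled secondaries for 90 min at 23 °C, then Nano-Glo substrate and luminescence read. IC50 was taken from the dose–response.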

[13] = system: HeLa; test: Inhibition of IKK in human HeLa cells assessed as reduction in IL-1beta-induced IkappaBalpha phosphorylation at serine 32 residue preincubated for 1 hr followed by IL-1beta-stimulation and measured after 10 mins by NanoBiT cell-based immunoassay; conditions: time 70.0 min
[14] = system: MCF7; test: Inhibition of IKK in human MCF7 cells assessed as reduction in IL-1beta-induced IkappaBalpha phosphorylation at serine 32 residue preincubated for 1 hr followed by IL-1beta-stimulation and measured after 10 mins by NanoBiT cell-based immunoassay; conditions: dose 10.0 µM, time 70.0 min
[15] = system: Primary mammary epithelial cell; test: Inhibition of IKK in human primary mammary epithelial cells assessed as reduction in TNFalpha-induced IkappaBalpha phosphorylation at serine 32 residue preincubated for 1 hr followed by TNFalpha-stimulation and measured after 10 mins by NanoBiT cell-based immunoassay; conditions: time 70.0 min
[16] = system: MCF7; test: Inhibition of IKK in human MCF7 cells assessed as reduction in TNFalpha-induced IkappaBalpha phosphorylation at serine 32 residue at 10 uM preincubated for 1 hr followed by TNFalpha-stimulation and measured after 10 mins by NanoBiT cell-based immunoassay; conditions: time 70.0 min
[17] = system: MCF7; test: Inhibition of IKK in human MCF7 cells assessed as effect on TNFalpha-induced p65 expression at 10 uM preincubated for 1 hr followed by TNFalpha-stimulation and measured after 10 mins by NanoBiT cell-based immunoassay; conditions: time 70.0 min
[18] = biological target: Small ribosomal subunit protein eS6 (Homo sapiens) (UniProt P62753); test: Inhibition of S6 ribosomal protein in HEK293 cells assessed as reduction in insulin-induced S6 phosphorylation at Ser235/236 residue by NanoBiT cell-based immunoassay
[19] = biological target: Eukaryotic translation initiation factor 4E-binding protein 1 (Homo sapiens) (UniProt Q13541); test: Inhibition of 4E-BP1 in HEK293 cells assessed as reduction in insulin-induced 4E-BP1 phosphorylation at Ser65 residue by NanoBiT cell-based immunoassay
[20] = biological target: Small ribosomal subunit protein eS6 (Homo sapiens) (UniProt P62753); test: Inhibition of S6 ribosomal protein in HEK293 cells assessed as reduction in serum-induced S6 phosphorylation at Ser240/244 residue by NanoBiT cell-based immunoassay
[21] = biological target: Small ribosomal subunit protein eS6 (Homo sapiens) (UniProt P62753); test: Inhibition of S6 ribosomal protein in HEK293 cells assessed as reduction in insulin-induced S6 phosphorylation at Ser240/244 residue by NanoBiT cell-based immunoassay
[22] = biological target: Eukaryotic translation initiation factor 4E-binding protein 1 (Homo sapiens) (UniProt Q13541); test: Inhibition of 4E-BP1 in human MCF7 cells assessed as reduction in insulin-induced 4E-BP1 phosphorylation at Ser65 residue by NanoBiT cell-based immunoassay
[23] = biological target: Small ribosomal subunit protein eS6 (Homo sapiens) (UniProt P62753); test: Inhibition of S6 ribosomal protein in HEK293 cells assessed as reduction in serum-induced S6 phosphorylation at Ser235/236 residue by NanoBiT cell-based immunoassay
[24] = biological target: T2, Catenin beta-1 (Homo sapiens) (UniProt P35222); test: Induction of beta-catenin degradation in Wnt3a-stimulated HEK293 cells by NanoBiT cell-based immunoassay
T2 sequence (whole entry): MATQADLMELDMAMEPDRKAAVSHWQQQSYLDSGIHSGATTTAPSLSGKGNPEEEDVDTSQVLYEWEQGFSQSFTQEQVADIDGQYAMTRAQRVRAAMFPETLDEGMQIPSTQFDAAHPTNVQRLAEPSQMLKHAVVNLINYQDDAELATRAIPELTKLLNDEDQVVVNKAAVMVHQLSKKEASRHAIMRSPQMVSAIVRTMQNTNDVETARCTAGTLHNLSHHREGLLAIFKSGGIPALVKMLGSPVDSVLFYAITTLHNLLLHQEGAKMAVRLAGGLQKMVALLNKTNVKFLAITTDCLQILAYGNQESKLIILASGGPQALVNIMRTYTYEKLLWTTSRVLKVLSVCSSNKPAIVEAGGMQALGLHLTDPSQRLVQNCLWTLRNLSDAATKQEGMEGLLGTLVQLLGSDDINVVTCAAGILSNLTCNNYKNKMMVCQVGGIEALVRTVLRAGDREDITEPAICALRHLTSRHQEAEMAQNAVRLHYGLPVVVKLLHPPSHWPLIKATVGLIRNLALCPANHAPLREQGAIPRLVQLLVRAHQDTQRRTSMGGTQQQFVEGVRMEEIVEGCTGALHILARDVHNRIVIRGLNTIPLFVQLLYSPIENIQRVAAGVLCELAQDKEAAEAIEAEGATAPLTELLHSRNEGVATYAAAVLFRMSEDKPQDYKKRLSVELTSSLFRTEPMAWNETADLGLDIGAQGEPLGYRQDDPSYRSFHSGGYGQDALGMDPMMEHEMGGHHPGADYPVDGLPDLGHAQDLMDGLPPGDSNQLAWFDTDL

Sequence of Eukaryotic translation initiation factor 4E-binding protein 1 (Homo sapiens) (Q13541 whole entry): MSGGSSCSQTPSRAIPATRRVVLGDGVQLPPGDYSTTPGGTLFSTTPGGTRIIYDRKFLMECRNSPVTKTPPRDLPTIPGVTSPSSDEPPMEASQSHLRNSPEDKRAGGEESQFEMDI

With `CCN(CC)C(=O)c1ccc(Nc2nc(OCC3CCCCC3)c3nc[nH]c3n2)cc1` the inhibition [1] was “Active”, the inhibition [2] was “Active” and the inhibition [3] was “Active”. For the same molecule, the inhibition [4] was “Active”.

With `O=C(c1ccc(Nc2nccc(-c3cc4ccccc4s3)n2)cc1)N1CCC(N2CCCC2)CC1` the inhibition [5] was “Active”, the inhibition [6] was “Active” and the inhibition [7] was “Active”. The inhibition [8] was “Active”, the inhibition [9] was “Active” and the inhibition [10] was “Active”. For the same molecule, the inhibition [11] was “Active”, the inhibition [12] was “Dose-Dependent Effect” and the inhibition [13] was “Active”. The inhibition [14] was “Active”, the inhibition [15] was “Active” and the inhibition [16] was “Active”. The inhibition [17] was “inactive”.

With `CO[C@H]1C[C@@H]2CC[C@@H](C)[C@@](O)(O2)C(=O)C(=O)N2CCCC[C@H]2C(=O)O[C@H]([C@H](C)C[C@@H]2CC[C@@H](O)[C@H](OC)C2)CC(=O)[C@H](C)/C=C(\C)[C@@H](O)[C@@H](OC)C(=O)[C@H](C)C[C@H](C)/C=C/C=C/C=C/1C` the inhibition [18] was “Active”, the inhibition [19] was “Active” and the inhibition [20] was “Active”. The inhibition [21] was “Active”, the inhibition [22] was “Active” and the inhibition [23] was “Active”.

In the case of `O=C1Nc2ccccc2C12OCC1(CO2)COC2(OC1)C(=O)Nc1ccccc12` (centres undefined), the Activity [24] is reported as “Active”.
